Laboratory results as given in ChEMBL document CHEMBL3407477, “Synthesis and biological evaluation of compact, conformationally constrained bifunctional opioid agonist - neurokinin-1 antagonist peptidomimetics” (Eur J Med Chem, 2015).
The source made the active and inactive calls.

Assays:
Rattus norvegicus [1] = species on record: Rattus norvegicus; assay: Selectivity ratio of Ki for rat brain DOR to Ki for rat brain MOR
Rattus norvegicus [2] = species on record: Rattus norvegicus; assay: Antinociceptive activity in Wistar rat at 0.1 to 11 nmol, it after 30 mins to 2 hrs by tail flick test; assay type: functional, organism-based
Rattus norvegicus [3] = assay: Toxicity in Wistar rat assessed as seizures at 9.5 nmol, iv; assay type: organism-based; conditions: in vivo
Rattus norvegicus [4] = assay: Toxicity in Wistar rat assessed as death at 9.5 nmol, iv; assay type: organism-based; conditions: in vivo
Rattus norvegicus [5] = species on record: Rattus norvegicus; assay: Antiallodynic effect in Wistar rat chronic constriction injury model at 0.1 to 1 nmol, it measured 7 days post CCI challenge by Von Frey test; assay type: functional, organism-based
Outline: (§1)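 Male Wistar rats (300-350 g) with i.t. catheters (L4-L6) had CCI made by four loose silk ligatures on the right sciatic nerve. On day 7 they received a single i.t. dose in water for injection. Mechanical allodynia was measured 30 min later with an automatic von Frey device (0.5-26 g) on the midplantar hind paw. Data are %MPE, 6-12 rats/group, ANOVA with Bonferroni.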

Rattus norvegicus [6] = species on record: Rattus norvegicus; assay: Antiallodynic effect in Wistar rat chronic constriction injury model at 1 nmol, it measured 7 days post CCI challenge by Von Frey test; assay type: functional; outline: as §1
Rattus norvegicus [7] = species on record: Rattus norvegicus; assay: Antinociceptive activity in Wistar rat at 1 nmol, it after 30 mins by tail flick test; assay type: functional
Outline: (§2)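 Naive male Wistar rats (250-300 g) with i.t. catheters received a single i.t. injection in water for injection (5 µl plus 10 µl flush), 7 days after catheter implantation. Tail-flick latency to a light-bulb heat stimulus at two-thirds of tail length was read 30 min post-dose (timepoints up to 180 min), with a 9 s cut-off. Data are %MPE = (TL-BL)/(cut-off-BL)×100, 7-12 rats/group, ANOVA with Bonferroni.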

Rattus norvegicus [8] = species on record: Rattus norvegicus; assay: Toxicity in Wistar rat chronic constriction injury model at 1 nmol, it measured 7 days post CCI challenge; assay type: organism-based; conditions: in vivo, icv_or_intrathecal, 168 h
Rattus norvegicus [9] = species on record: Rattus norvegicus; assay: Toxicity in Wistar rat chronic constriction injury model at 11 nmol, it measured 7 days post CCI challenge; assay type: organism-based; conditions: in vivo, icv_or_intrathecal, 168 h
Rattus norvegicus [10] = species on record: Rattus norvegicus; assay: Reduction of hyperalgesia in Wistar rat chronic constriction injury model at 1 nmol, it measured 7 days post CCI challenge by cold plate test; assay type: functional, organism-based
Outline: (§3)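 In catheterized male Wistar rats with sciatic CCI, a single i.t. dose in water for injection was given on day 7. Thermal hyperalgesia was measured 30 min later as latency to hind-paw shake on a 5 °C cold plate. Data are %MPE, 6-12 rats/group, ANOVA with Bonferroni.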

Rattus norvegicus [11] = assay: Antinociceptive activity in it dosed Wistar rat after 30 mins by tail flick test; assay type: functional; outline: as §2
Rattus norvegicus [12] = assay: Antiallodynic effect in it dosed Wistar rat measured 7 days post CCI challenge by Von Frey test; assay type: functional; outline: as §1
Rattus norvegicus [13] = assay: Reduction of hyperalgesia in it dosed Wistar rat measured 7 days post CCI challenge by cold plate test; assay type: functional; outline: as §3
Rattus norvegicus [14] = assay: Antiallodynic effect in Wistar rat chronic constriction injury model assessed as tolerance to neuropathic pain at 1 nmol, it qd for 6 days administered from 7 days post CCI challenge to day 13 by Von Frey test; assay type: functional, organism-based
Outline: (§4)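 CCI Wistar rats received once-daily i.t. injections (morphine 3.5 nmol, hybrids 1 nmol, in water for injection) from day 7 to day 13 after CCI. Von Frey and 5 °C cold plate tests were run 30 min after each dose. Data are %MPE and AUC, 12-16 rats/group, ANOVA with Bonferroni.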

Rattus norvegicus [15] = assay: Antiallodynic effect in Wistar rat chronic constriction injury model assessed as tolerance to neuropathic pain at 1 nmol, it qd for 6 days administered from 7 days post CCI challenge to day 13 by cold plate test; assay type: functional, organism-based; outline: as §4
Rattus norvegicus [16] = assay: Antiallodynic effect in Wistar rat chronic constriction injury model assessed as cross tolerance developement pretreated with morphine at 3.5 nmol, it qd for 6 days administered from 7 days post CCI challenge to day 13 measured 30 mins post compound challenge by Von Frey test; assay type: functional, organism-based
Outline: (§5)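 CCI Wistar rats were made tolerant by 6 days of once-daily i.t. dosing (morphine 3.5 nmol or hybrid 1 nmol). On day 13 they received a single i.t. challenge (morphine 3.5 nmol or hybrid 1 nmol) against repeated-vehicle controls. Von Frey and cold plate tests were run 30 min later. Data are %MPE, 6-8 rats/group, ANOVA with Bonferroni.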

Rattus norvegicus [17] = assay: Antiallodynic effect in Wistar rat chronic constriction injury model assessed as cross tolerance developement pretreated with morphine at 3.5 nmol, it qd for 6 days administered from 7 days post CCI challenge to day 13 measured 30 mins post compound challenge by cold plate test; assay type: functional, organism-based; outline: as §5
Rattus norvegicus [18] = species on record: Rattus norvegicus; assay: Antinociceptive activity in Wistar rat at 0.1 nmol, it after 30 mins by tail flick test; assay type: functional; outline: as §2

In the case of `Cc1cc(O)cc(C)c1C[C@H](N)C(=O)N[C@H](CCCNC(=N)N)C(=O)N[C@H]1Cc2ccccc2CN(CCC(=O)N(C)Cc2ccccc2)C1=O`, the Ratio Ki (Rattus norvegicus [1]) is reported as 3.5, the Activity (Rattus norvegicus [2]) is reported as “Active” and the Activity (Rattus norvegicus [3]) is reported as “Non-toxic”. For the same compound, the Activity (Rattus norvegicus [4]) was “Non-toxic”, the Activity (Rattus norvegicus [5]) was “Active” and the MPE (Rattus norvegicus [6]) was 80%. For the same compound, the MPE (Rattus norvegicus [7]) was 30%, the Activity (Rattus norvegicus [8]) was “Non-toxic” and the Activity (Rattus norvegicus [9]) was “Toxic”. For the same compound, the Activity (Rattus norvegicus [10]) was “Active”, the ED50 (Rattus norvegicus [11]) was 2.78 nmol and the ED50 (Rattus norvegicus [12]) was 0.24 nmol. For the same compound, the ED50 (Rattus norvegicus [13]) was 0.34 nmol, the Activity (Rattus norvegicus [14]) was “Active” and the Activity (Rattus norvegicus [15]) was “Active”. For the same compound, the Activity (Rattus norvegicus [16]) was “inactive”, the Activity (Rattus norvegicus [17]) was “inactive” and the MPE (Rattus norvegicus [18]) was 8.9%.
